Test results taken from ChEMBL document CHEMBL1150419, “Structure-activity relationships of a peptide inhibitor of the human FcRn:human IgG interaction” (Bioorg Med Chem, 2008).
pIC50, pKd: −log10 of the molar value. Bridge positions count the residues as written; N and C are the ends. Peptide text beside a SMILES is read from it.

Experiments:
[1] = target: T1, IgG receptor FcRn large subunit p51 (Homo sapiens, UniProt P55899); assay: Inhibition of human IgG binding to soluble human FcRn by ELISA
Summary of the method: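 Biotinylated soluble human FcRn immobilized on neutravidin plates, incubated with hIgG (3 nM, constant) and peptide at varying concentrations for 2 h at 37 °C. After washing, bound hIgG detected with peroxidase-conjugated hIgG-specific Fab fragments.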

[2] = target: T1, IgG receptor FcRn large subunit p51; assay: Binding affinity to human FcRn at pH 6 by surface plasmon resonance assay
Summary of the method: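 Soluble human FcRn coupled to the dextran surface of a CM5 chip; peptide dilutions flowed over the chip. The equilibrium response at each dilution was plotted against concentration and fitted to a steady-state affinity model to give Kd.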

T1 sequence (P55899 whole entry, the tested form may be a part): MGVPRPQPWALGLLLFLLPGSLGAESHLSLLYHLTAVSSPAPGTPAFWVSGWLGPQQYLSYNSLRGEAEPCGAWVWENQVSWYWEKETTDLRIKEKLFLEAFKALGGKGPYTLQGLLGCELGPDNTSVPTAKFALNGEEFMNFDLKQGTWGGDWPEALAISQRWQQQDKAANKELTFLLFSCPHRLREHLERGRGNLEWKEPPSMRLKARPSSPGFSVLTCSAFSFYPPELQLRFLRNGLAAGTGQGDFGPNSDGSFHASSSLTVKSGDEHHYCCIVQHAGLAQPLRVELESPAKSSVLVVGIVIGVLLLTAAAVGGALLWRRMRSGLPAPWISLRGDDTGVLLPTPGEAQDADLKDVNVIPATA

Structure (SMILES)	pIC50 [1]	pKd [2]
CC(C)C[C@H](NC(=O)C(C)(C)NC(=O)CNC(=O)[C@H](Cc1ccccc1)NC(=O)[C@H](Cc1cnc[nH]1)NC(=O)CNC(=O)[C@@H](NC(=O)[C@@H](NC(=O)[C@H](Cc1ccccc1)NC(=O)[C@H](CCCNC(=N)N)NC(=O)[C@@H](N)CCC(N)=O)C(C)(C)S)[C@@H](C)O)C(=O)N[C@@H](Cc1ccc(O)cc1)C(=O)N1CCC[C@H]1C(=O)N[C@@H](CS)C(=O)N[C@@H](CC(N)=O)C(=O)NCC(=O)N1CCC[C@H]1C(=O)O	5.62	6.32
CC(C)C[C@H](NC(=O)CN1CC[C@@H](NC(=O)[C@H](Cc2ccccc2)NC(=O)[C@H](Cc2cnc[nH]2)NC(=O)CNC(=O)[C@@H](NC(=O)[C@@H](NC(=O)[C@H](Cc2ccccc2)NC(=O)[C@@H](N)CCCN=C(N)N)C(C)(C)S)[C@@H](C)O)C1=O)C(=O)N[C@@H](Cc1ccc(O)cc1)C(=O)N1CCC[C@H]1C(=O)N[C@@H](CS)C(=O)O	5.64	6.55
COc1ccc(C[C@H](NC(=O)[C@H](Cc2cnc[nH]2)NC(=O)CNC(=O)[C@@H](NC(=O)[C@@H](NC(=O)[C@H](Cc2ccccc2)NC(=O)[C@H](CCCN=C(N)N)NC(=O)[C@@H](N)CCC(N)=O)C(C)(C)S)[C@@H](C)O)C(=O)NCC(=O)NCC(=O)N[C@@H](CC(C)C)C(=O)N[C@@H](Cc2ccc(O)cc2)C(=O)N2CCC[C@H]2C(=O)N[C@@H](CS)C(=O)N[C@@H](CC(N)=O)C(=O)NCC(=O)N2CCC[C@H]2C(=O)O)cc1	4.00	4.74
CC(C)C[C@H](NC(=O)[C@H](Cc1ccc(O)cc1)NC(=O)[C@@H]1CSSC[C@H](NC(=O)[C@H](Cc2ccccc2)NC(=O)[C@H](CO)NC(=O)[C@@H](N)CC(N)=O)C(=O)N[C@@H](CCCN=C(N)N)C(=O)NCC(=O)N[C@@H](CCCN=C(N)N)C(=O)N2CCC[C@H]2C(=O)NCC(=O)N[C@@H](Cc2cnc[nH]2)C(=O)N[C@@H](Cc2ccccc2)C(=O)NCC(=O)NCC(=O)N1)C(=O)N[C@@H](Cc1ccccc1)C(=O)O (H-NSFCRGRPGHFGGCYLF-OH; disulfide 4-14)	4.48	5.03
CC(C)C[C@H](NC(=O)CNC(=O)CNC(=O)[C@H](Cc1cccc(Cl)c1)NC(=O)[C@H](Cc1cnc[nH]1)NC(=O)CNC(=O)[C@@H](NC(=O)[C@@H](NC(=O)[C@H](Cc1ccccc1)NC(=O)[C@H](CCCNC(=N)N)NC(=O)[C@@H](N)CCC(N)=O)C(C)(C)S)[C@@H](C)O)C(=O)N[C@@H](Cc1ccc(O)cc1)C(=O)N1CCC[C@H]1C(=O)N[C@@H](CS)C(=O)O	5.43	3.64
CC(C)C[C@@H](C(=O)N[C@@H](Cc1ccc(O)cc1)C(=O)N1CCC[C@H]1C(=O)N[C@@H](CS)C(=O)N[C@@H](CC(N)=O)C(=O)NCC(=O)N1CCC[C@H]1C(=O)O)N(C)C(=O)CNC(=O)CNC(=O)[C@H](Cc1ccccc1)NC(=O)[C@H](Cc1cnc[nH]1)NC(=O)CNC(=O)[C@@H](NC(=O)[C@@H](NC(=O)[C@H](Cc1ccccc1)NC(=O)[C@H](CCCN=C(N)N)NC(=O)[C@@H](N)CCC(N)=O)C(C)(C)S)[C@@H](C)O	5.80	7.07
CC(C)C[C@H](NC(=O)[C@@H](CCCN=C(N)N)NC(=O)CNC(=O)[C@H](Cc1ccccc1)NC(=O)[C@H](Cc1cnc[nH]1)NC(=O)CNC(=O)[C@@H](NC(=O)[C@@H](NC(=O)[C@H](Cc1ccccc1)NC(=O)[C@H](CCCN=C(N)N)NC(=O)[C@@H](N)CCC(N)=O)C(C)(C)S)[C@@H](C)O)C(=O)N[C@@H](Cc1ccc(O)cc1)C(=O)N1CCC[C@H]1C(=O)N[C@@H](CS)C(=O)N[C@@H](CC(N)=O)C(=O)NCC(=O)N1CCC[C@H]1C(=O)O	5.09	6.08
CC(C)C[C@@H](C(=O)N[C@@H](Cc1ccc(O)cc1)C(=O)N1CCC[C@H]1C(=O)N[C@@H](CS)C(=O)N[C@@H](CC(N)=O)C(=O)NCC(=O)N1CCC[C@H]1C(=O)O)N(C)C(=O)CNC(=O)[C@@H](C)NC(=O)[C@H](Cc1ccccc1)NC(=O)[C@H](Cc1cnc[nH]1)NC(=O)CNC(=O)[C@@H](NC(=O)[C@@H](NC(=O)[C@H](Cc1ccccc1)NC(=O)[C@H](CCCNC(=N)N)NC(=O)[C@@H](N)CCC(N)=O)C(C)(C)S)[C@@H](C)O	5.49	6.64
CC(C)C[C@H](NC(=O)CNC(=O)CNC(=O)[C@H](Cc1ccccc1)NC(=O)[C@H](Cc1cnc[nH]1)NC(=O)[C@H](C)NC(=O)[C@@H](NC(=O)[C@H](CS)NC(=O)[C@H](Cc1ccccc1)NC(=O)[C@H](CCCNC(=N)N)NC(=O)[C@@H](N)CCC(N)=O)[C@@H](C)O)C(=O)N[C@@H](Cc1ccc(O)cc1)C(=O)N1CCC[C@H]1C(=O)N[C@@H](CS)C(=O)N[C@@H](CC(N)=O)C(=O)NCC(=O)N1CCC[C@H]1C(=O)O	< 3.90	< 3.60
CC(C)C[C@H](NC(=O)CNC(=O)CNC(=O)[C@H](Cc1ccccc1)NC(=O)[C@H](Cc1cnc[nH]1)NC(=O)CNC(=O)[C@@H](NC(=O)[C@H](CS)NC(=O)[C@H](Cc1ccccc1)NC(=O)[C@H](CCCNC(=N)N)NC(=O)[C@@H](N)CCC(N)=O)[C@@H](C)O)C(=O)N[C@@H](C)C(=O)N1CCC[C@H]1C(=O)N[C@@H](CS)C(=O)N[C@@H](CC(N)=O)C(=O)NCC(=O)N1CCC[C@H]1C(=O)O (H-QRFCTGHFGGLAPCNGP-OH)	< 3.90	< 3.60
CC(C)C[C@H](NC(=O)[C@@H]1CCCN1C(=O)[C@H]1CCCN1C(=O)[C@H](Cc1ccccc1)NC(=O)[C@H](Cc1cnc[nH]1)NC(=O)CNC(=O)[C@@H](NC(=O)[C@@H](NC(=O)[C@H](Cc1ccccc1)NC(=O)[C@H](CCCN=C(N)N)NC(=O)[C@@H](N)CCC(N)=O)C(C)(C)S)[C@@H](C)O)C(=O)N[C@@H](Cc1ccc(O)cc1)C(=O)N1CCC[C@H]1C(=O)N[C@@H](CS)C(=O)N[C@@H](CC(N)=O)C(=O)NCC(=O)N1CCC[C@H]1C(=O)O	< 3.60	< 4.00
CC(C)C[C@H](NC(=O)CNC(=O)CNC(=O)[C@H](Cc1ccccc1)NC(=O)[C@H](Cc1cnc[nH]1)NC(=O)CNC(=O)[C@@H](NC(=O)[C@H](CS)NC(=O)[C@H](C)NC(=O)[C@H](CCCN=C(N)N)NC(=O)[C@@H](N)CCC(N)=O)[C@@H](C)O)C(=O)N[C@@H](Cc1ccc(O)cc1)C(=O)N1CCC[C@H]1C(=O)N[C@@H](CS)C(=O)N[C@@H](CC(N)=O)C(=O)NCC(=O)N1CCC[C@H]1C(=O)O (H-QRACTGHFGGLYPCNGP-OH)	4.02	4.55
CC(C)C[C@H](NC(=O)CNC(=O)CNC(=O)[C@H](Cc1ccccc1)NC(=O)[C@H](Cc1cnc[nH]1)NC(=O)CNC(=O)[C@@H](NC(=O)[C@H](CS)NC(=O)[C@H](Cc1ccccc1)NC(=O)[C@H](CCCNC(=N)N)NC(=O)[C@@H](N)CCC(N)=O)[C@@H](C)O)C(=O)N[C@@H](Cc1ccc(O)cc1)C(=O)N1CCC[C@H]1C(=O)N[C@@H](CS)C(=O)N[C@@H](CC(N)=O)C(=O)NCC(=O)N1CCC[C@H]1C(=O)O	4.40	5.29
CC(C)C[C@H](NC(=O)CNC(=O)CNC(=O)[C@H](Cc1ccccc1)NC(=O)[C@H](Cc1cnc[nH]1)NC(=O)CNC(=O)[C@H](C)NC(=O)[C@H](CS)NC(=O)[C@H](Cc1ccccc1)NC(=O)[C@H](CCCN=C(N)N)NC(=O)[C@@H](N)CCC(N)=O)C(=O)N[C@@H](Cc1ccc(O)cc1)C(=O)N1CCC[C@H]1C(=O)N[C@@H](CS)C(=O)N[C@@H](CC(N)=O)C(=O)NCC(=O)N1CCC[C@H]1C(=O)O (H-QRFCAGHFGGLYPCNGP-OH)	4.52	5.31
CC(C)C[C@H](NC(=O)CNC(=O)[C@H](C)NC(=O)[C@H](Cc1ccccc1)NC(=O)[C@H](Cc1cnc[nH]1)NC(=O)CNC(=O)[C@@H](NC(=O)[C@H](CS)NC(=O)[C@H](Cc1ccccc1)NC(=O)[C@H](CCCNC(=N)N)NC(=O)[C@@H](N)CCC(N)=O)[C@@H](C)O)C(=O)N[C@@H](Cc1ccc(O)cc1)C(=O)N1CCC[C@H]1C(=O)N[C@@H](CS)C(=O)N[C@@H](CC(N)=O)C(=O)NCC(=O)N1CCC[C@H]1C(=O)O	< 3.90	3.64
CC(C)C[C@@H](C(=O)N[C@@H](Cc1ccc(O)cc1)C(=O)N1CCC[C@H]1C(=O)N[C@@H](CS)C(=O)N[C@@H](CC(N)=O)C(=O)NCC(=O)N1CCC[C@H]1C(=O)O)N(C)C(=O)CNC(=O)[C@@H](Cc1ccccc1)NC(=O)[C@H](Cc1ccccc1)NC(=O)[C@H](Cc1cnc[nH]1)NC(=O)CNC(=O)[C@@H](NC(=O)[C@@H](NC(=O)[C@H](Cc1ccccc1)NC(=O)[C@H](CCCNC(=N)N)NC(=O)[C@@H](N)CCC(N)=O)C(C)(C)S)[C@@H](C)O	5.89	6.62
CC(C)C[C@@H](C(=O)N[C@@H](Cc1ccc(O)cc1)C(=O)N1CCC[C@H]1C(=O)N[C@@H](CS)C(=O)O)N(C)C(=O)CNC(=O)CNC(=O)[C@H](Cc1ccccc1)NC(=O)[C@H](Cc1cnc[nH]1)NC(=O)CNC(=O)[C@@H](NC(=O)[C@@H](NC(=O)[C@H](Cc1ccccc1)NC(=O)[C@@H](N)CCCN=C(N)N)C(C)(C)S)[C@@H](C)O	5.68	7.23
CC(C)C[C@H](NC(=O)[C@@H](C)NC(=O)[C@@H](C)NC(=O)[C@H](Cc1ccccc1)NC(=O)[C@H](Cc1cnc[nH]1)NC(=O)CNC(=O)[C@@H](NC(=O)[C@H](CS)NC(=O)[C@H](Cc1ccccc1)NC(=O)[C@H](CCCN=C(N)N)NC(=O)[C@@H](N)CCC(N)=O)[C@@H](C)O)C(=O)N[C@@H](Cc1ccc(O)cc1)C(=O)N1CCC[C@H]1C(=O)N[C@@H](CS)C(=O)N[C@@H](CC(N)=O)C(=O)NCC(=O)N1CCC[C@H]1C(=O)O	4.16	4.66
CC(C)C[C@@H](C(=O)N[C@@H](Cc1ccc(O)cc1)C(=O)N1CCC[C@H]1C(=O)N[C@@H](CS)C(=O)O)N(C)C(=O)CN1CCC[C@@H](NC(=O)[C@H](Cc2ccccc2)NC(=O)[C@H](Cc2cnc[nH]2)NC(=O)CNC(=O)[C@@H](NC(=O)[C@H](NC(=O)[C@H](Cc2ccccc2)NC(=O)[C@@H](N)CCCNC(=N)N)C(C)(C)S)[C@@H](C)O)C1=O	6.28	7.37
